According to ChEMBL document CHEMBL2331458, “Examination of the mode of action of the almiramide family of natural products against the kinetoplastid parasite Trypanosoma brucei” (J Nat Prod, 2013):
Activity calls are given as the source filed them. No cut-off for these calls is given here. Starred links: 1 amine or outer side, 2 acyl side, 3 side chain; linkers in the order of their positions; H or OH if unused. Non-standard residues stand in square brackets, D forms with d. Residues, ends and D or L forms follow the SMILES beside them. *: point of attachment. BODIPY(FL) = CC1=CC(C)=[N+]2C1=Cc1ccc(CCC(=O)*)n1[B-]2(F)F; Ethylenediamine = C(CN[*:2])N[*:1]; NMeF = CN[C@@H](Cc1ccccc1)C(=O)O; X1 = CN(CCCCCCCCC(=O)[*:2])[*:1]; Oct(7)enoyl = C=CCCCCCC(=O)*; NMeV = CN[C@H](C(=O)O)C(C)C; NMeA = CN[C@@H](C)C(=O)O

Legend:
[1] = Drug uptake in 120 hrs post fertilized zebrafish embryo intestinal tract at 1 to 270 uM after 3 hrs by confocal microscopic analysis; format: ADME, Danio rerio; conditions: in vivo
Summary of the method: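 Zebrafish embryos at 48 and 120 h post fertilization were incubated with fluorescent probe or fluorophore control in methylene blue-free egg water at 270, 90, 30 and 0 µM, three embryos per treatment. Localization was imaged by confocal microscopy after 3 h.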

[2] = system: Trypanosoma brucei brucei; test: Binding affinity to Trypanosoma brucei brucei 427-221 PEX11 at 50 uM by […] staining method
Summary of the method: (§1)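 Procyclic trypanosomes spread on glass, dried, fixed in 70% EtOH, then permeabilized in PBS/0.2% Triton for 20 min and blocked in PBS/0.5% gelatin. Anti-aldolase (1:500, 1 h) marked glycosomes. Cells were then stained 1 h with probe (5 or 50 µM) plus Alexa 594 anti-rabbit and 100 ng/mL DAPI. Imaged by epifluorescence at 100× oil.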

[3] = system: Trypanosoma brucei brucei; test: Binding affinity to Trypanosoma brucei brucei 427-221 GIM5 at 50 uM by […] staining method; summary of the method: as §1
[4] = system: Trypanosoma brucei brucei; test: Binding affinity to Trypanosoma brucei brucei 427-221 kinetoplast DNA at 5 uM after 1 hr by DAPI staining method; summary of the method: as §1
[5] = Drug uptake in Trypanosoma brucei brucei 427-221 cytosol at 5 uM after 1 hr by DAPI staining method; format: ADME; summary of the method: as §1
[6] = system: Trypanosoma brucei brucei; test: Antiparasitic activity against Trypanosoma brucei brucei 427-221 assessed as growth inhibition up to 3.1 uM after 48 hrs by cellTiter-Glo assay; format: functional, organism-based
Summary of the method: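 T. b. brucei 427-221 bloodstream forms, grown in HMI-9 with 10% FBS and 10% Serum Plus at 37 °C, 5% CO2. Seeded at 2×10^4/mL with DMSO-serially diluted compound (1% DMSO final) for 48 h. Thimerosal 2 µM final served as positive control. Viability read by CellTiter-Glo ATP luminescence; % inhibition normalized to controls, IC50 by curve fit.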

[7] = Drug uptake in Trypanosoma brucei brucei 427-221 nucleus at 5 uM after 1 hr by DAPI staining method; format: ADME; summary of the method: as §1

C=CCCCCCC(=O)N(C)[C@H](C(=O)N(C)[C@H](C(=O)N(C)[C@H](C(=O)N(C)[C@@H](C)C(=O)N(C)[C@@H](Cc1ccccc1)C(=O)N(C)CCCCCCCCC(=O)NCCNC(=O)CCC1=[N+]2C(=Cc3c(C)cc(C)n3[B-]2(F)F)C=C1)C(C)C)C(C)C)C(C)C ({Oct(7)enoyl}-[NMeV][NMeV][NMeV][NMeA][NMeF][X1]-{Ethylenediamine-BODIPY(FL)})
Drug uptake [1]: Not Active | Activity [2]: Active | Activity [3]: Active | Activity [4]: inactive | Drug uptake [5]: Active | Activity [6]: Active | Drug uptake [7]: Not Active
